MT stabilizer – microtubule stabilization, imaging screen; HeLa tubulin immunostaining HCS, 24 h; share of cells brighter than vehicle mean+2SD; % tubulin-high responders, % at 10 µM; 200,000 tested, 0.83% active; AID 2205;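 active = plate Z-score above 3 for both tubulin-high and condensed-nucleus cell shares, with cell loss under 80%, at 10 µM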;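 note: anti alpha tubulin signal scored within the nucleus-defined area of each cell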
APP transl inh – APP translation inhibition. SH-SY5Y APP 5'UTR-luciferase reporter, luminescence. inhibition, % at 2 µM. 190,000 tested, 0.82% active. AID 1285;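 active = inhibition above a set limit, derived from the sample mean plus 3 SD, cut at about 45% in these data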
Lmaj promast – inhibitors of Leishmania major promastigote growth; Leishmania major promastigotes, resazurin fluorescence viability; inhibition, % at 10 µM; 200,000 tested, 9% active; AID 1063; in the data active = inhibition above about 50%;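 note: promastigotes grown with compound for 44 hours at 28 °C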
BaF3 tox – parental Ba/F3 viability inhibition as JAK2V617F counter-screen | AID 1486 | inhibition, % at 5.6 µM | 220,000 tested, 1.1% active | CellTiter-Glo ATP luminescence;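 active = inhibition above a per-campaign cutoff, the mean inhibition of all tested compounds plus 3 SD, cut at about 27% in these data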
bCat nuc transl – beta-catenin nuclear translocation modulation; HeLa beta-catenin nuclear translocation, immunofluorescence imaging; nuclear translocation activity, % at 5 µM; 190,000 tested, 0.3% active;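 active = nuclear translocation activity above 50% at 5 µM, with a well cell count of 50 or more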;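 note: per-cell ratio of nuclear to cytoplasmic median beta-catenin stain intensity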
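Signal – beta-catenin immunofluorescence imaging with DAPI · Test system – human HeLa cell line · Dosing – 5 µM primary single dose, 0.1% DMSO, 0.02–20 µM confirmation series · Measure – % activation, nuclear-to-cytoplasmic median beta-catenin signal ratio per cell · Incubation – 24 h compound exposure at 37°C, 5% CO2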
Ba/F3 V617F tox – lowers viability of Ba/F3 cells expressing EpoR and JAK2V617F. ATP luminescence. inhibition, % at 5.6 µM. 220,000 tested, 1.1% active;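 active = inhibition above the campaign mean plus 3 SD over all tested compounds, cut at about 24% in these data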;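 note: cytokine-independent growth of Ba/F3 cells driven by EpoR plus mutant JAK2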
Hits are given with their value; n = inactive; x = no result shown. A selection: hits, their analogues and other compounds. The true share with any hit is near 9.6%.

SMILES	MT stabilizer	APP transl inh	Lmaj promast	BaF3 tox	bCat nuc transl	Ba/F3 V617F tox
COc1ccc2c(c1)C=C(CN1CCN(C(C)C)C(CCO)C1)CO2 (configuration not stated)	n	n	n	n	n	n
CN(C)C(=O)c1ccc(NC(=O)c2ccccc2Sc2ccccc2C#N)cc1	n	n	n	n	n	n
Cc1cc2cc(C(c3nnnn3Cc3ccco3)N3CCc4ccccc4C3)c(=O)[nH]c2cc1C (configuration not stated)	n	n	91	n	n	n
CCOC(=O)Cn1c2c(c(=N)c3c1CCC3)CCCC2	n	n	n	n	n	n
O=C(CC(Nc1ccc(F)cc1)C(=O)O)c1ccccc1 (configuration not stated)	n	n	61	n	x	n
Cc1cc(C)c(C)c(S(=O)(=O)N2CCN(CC(=O)c3c(N)n(Cc4ccccc4)c(=O)n(C)c3=O)CC2)c1C	n	n	99	n	n	n
CC(C)OC(=O)NCCOC(=O)Nc1ccccc1Cl	n	n	n	n	n	n
O=C(NCC1CCCO1)c1ccccc1S(=O)(=O)c1ccc([N+](=O)[O-])cc1 (configuration not stated)	n	n	n	n	n	n
Cc1ccc(N2C(S)=C(C#N)C(=O)NC2c2cccs2)cc1 (configuration not stated)	n	n	61	n	n	n
CCS(=O)(=O)N1CCN(C(C)CCc2ccccc2)CC1 (configuration not stated)	n	n	75	n	n	n
Cc1nnc(SCc2ccc([N+](=O)[O-])cc2)o1	n	n	n	n	n	n
Cc1ccc2nc(SC(C)C(=O)N3CCOCC3)[nH]c2c1 (configuration not stated)	n	n	n	n	n	n
CC(C)(C)c1ccccc1OCCOCCSc1ncccn1	n	n	97	n	n	n
O=C(O)C1C2CCC(O2)C1C(=O)NCc1ccccc1Br (configuration not stated)	n	n	n	n	n	n
CCCCc1ccc(NC(=O)COc2ccc(C(=O)Nc3ccccc3C)cc2)cc1	n	n	n	n	n	n
CN(C)S(=O)(=O)c1cc(NC(=O)CSc2nn(-c3ccc(Cl)cc3)c(=S)s2)ccc1Cl	n	n	92.7	n	n	n
CCOC(=O)C1(Cc2ccccc2)CCN(Cc2nccn2CC)CC1	n	n	n	n	n	n
Cc1ccc2oc(=O)c(/C=C(\O)C(C)(C)C)nc2c1	n	n	n	n	n	n
Cc1ccc(-n2cc(CN(C)Cc3ncc[nH]3)c(-c3cccc(C)c3)n2)cc1	n	n	83.4	n	n	n
Nc1nc(-c2ccccn2)nc(N)c1Cc1ccc(Cl)cc1Cl	n	n	101	n	n	n
CC(=O)Nc1ccc(OS(=O)(=O)c2ccc(C)cc2C)cc1	n	n	n	n	n	n
C=CCn1c(NS(=O)(=O)c2ccccc2)c(S(=O)(=O)c2ccc(C)cc2)c2nc3ccccc3nc21	n	n	n	n	n	n
CCCCCn1c(N2CCC(Cc3ccccc3)CC2)nc2c1c(=O)[nH]c(=O)n2C	n	n	98.9	n	x	n
COc1ccc(C(C)(C)C)cc1S(=O)(=O)n1ccnc1C	n	n	n	n	n	n
CCCCCc1ccc(OCCCC[n+]2ccc(C)cc2)c(CCCCC)c1	x	n	100	103	n	102
SMILES	MT stabilizer	APP transl inh	Lmaj promast	BaF3 tox	bCat nuc transl	Ba/F3 V617F tox
O=C(/C=C/c1ccc2c(c1)OCO2)c1ccc[nH]1	n	n	n	n	n	n
O=C(Nc1ccccc1N1CCOCC1)c1ccc(Cl)c(S(=O)(=O)NCc2ccco2)c1	n	n	n	n	n	n
CCc1ccc2c(Cl)c(C(=O)N/N=C/c3c[nH]c4ccccc34)sc2c1	n	n	n	n	n	n
COc1ccc(S(=O)(=O)N2c3ccccc3OCC2C(C)(C)C)cc1 (configuration not stated)	13.7	n	n	n	n	n
CCc1c(C)c(C#N)c2nc3ccccc3n2c1NCc1ccccn1	n	n	n	n	n	n
COc1ccc(-c2nn(-c3ccccc3)cc2/C=C/C(=O)NCCCn2ccnc2)cc1OC	n	n	n	n	n	n
CO/N=C\CC(=O)Nc1ccc(F)cc1	n	n	n	n	n	n
O=C(NC(=O)c1ccccc1)OCCN1C(=O)c2ccccc2C1=O	n	n	n	n	n	n
Cc1cc(C=NCCCO)c(C)n1-c1cc(Cl)ccc1Cl	n	n	n	n	n	n
Cn1c(=O)c2c(nc(CN3CCN(C(c4ccccc4)c4ccccc4)CC3)n2CC(N)=O)n(C)c1=O	n	n	n	n	x	n
Cc1ccc2nc(C)cc(C(=O)N3CCCC(CO)(Cc4ccccc4C)C3)c2c1 (configuration not stated)	n	n	61	n	n	n
CCCCNC(=O)CCn1c(=O)c2ccccc2n(Cc2ccc(Cl)cc2)c1=O	n	n	56.8	n	n	n
COc1cc(C(=O)N2CCN(c3cc(Cl)ccc3Cl)CC2)cc(OC)c1OC	n	n	n	62.6	n	64.5
C=CCn1c(=O)c2c3c(sc2n2c(Nc4ccc(OC)cc4)nnc12)CCCC3	n	n	n	n	x	n
C=CCn1c(=NC(=O)C2CCCCC2)sc2cc(NC(C)=O)ccc21	n	n	80	n	n	n
OCCN1CCN(Cc2cc(Cl)c3cccnc3c2O)CC1	n	n	100	n	x	n
CC1(C)CC(=O)C/C(=N/Nc2nc3ccccc3s2)C1	n	n	n	n	n	n
COc1cccc(CN2CCN(Cc3ccc4c(NC(C)=O)cccc4n3)CC2CCO)c1 (configuration not stated)	n	n	n	n	n	n
CCCS(=O)(=O)N1CCN(C2CCC(C)CC2)CC1 (configuration not stated)	n	n	n	n	n	n
Cc1cc(Cl)ccc1NC(=S)N1CCN(Cc2ccc3c(c2)OCO3)CC1	n	n	87	n	n	n
N#CC1=C(N)OC2=C(CCc3ccccc32)C1c1ccccc1Cl (configuration not stated)	17.5	94.0	n	n	n	n
CCn1c(COc2ccccc2)nnc1SCc1ccc(C#N)cc1	n	n	n	n	n	n
COc1c(OC(C)=O)ccc(/C=C/c2ccc3cccc(OCc4ccccc4)c3n2)c1[N+](=O)[O-]	n	n	62	n	n	n
O=C(CCSc1ccccn1)c1ccccc1	n	n	77	n	n	n
Cc1cc(C)c(S(=O)(=O)Nc2ccc3c4c(cccc24)CC3)c(C)c1	n	95	n	79	n	77
CC(C)(C)CC(C)(C)NC(=S)N1CCN(Cc2ccc3c(c2)OCO3)CC1	n	n	82	n	n	n
COc1ccc(Br)cc1C1NC(=O)c2c(sc3c2CCN(C)C3)N1 (configuration not stated)	x	x	x	x	n	x
